ChEMBL document CHEMBL1143104, “Identification and characterization of pyrrolidine diastereoisomers as potent functional agonists and antagonists of the human melanocortin-4 receptor” (Bioorg Med Chem Lett, 2008)
pEC50, pIC50, pKi: −log10 of the molar value. Active and inactive are the calls of the source. The rule behind the calls is not given here.

Columns and labels:
[1] = target: T1, Melanocortin receptor 4 (Homo sapiens, UniProt P32245); experiment: Antagonist activity at human MC4 receptor expressed in CHO cells assessed as inhibition of alpha-MSH-stimulated cAMP production; assay type: functional, cell-based
T1 sequence (P32245 whole entry): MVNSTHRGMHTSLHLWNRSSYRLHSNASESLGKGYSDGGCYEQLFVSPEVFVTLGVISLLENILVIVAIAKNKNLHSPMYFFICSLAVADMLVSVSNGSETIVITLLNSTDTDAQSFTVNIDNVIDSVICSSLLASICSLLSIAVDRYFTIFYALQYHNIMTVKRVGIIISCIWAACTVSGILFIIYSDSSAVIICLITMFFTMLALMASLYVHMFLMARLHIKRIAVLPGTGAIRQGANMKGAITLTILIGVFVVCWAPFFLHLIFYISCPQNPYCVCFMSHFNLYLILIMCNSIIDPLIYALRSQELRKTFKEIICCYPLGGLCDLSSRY
Summary of the method: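 CHO cells transfected with human MC4R were tested for dose-dependent inhibition of α-MSH-stimulated cAMP accumulation, measured by ELISA. IC50 was derived. Representative experiments were run 2–8 times.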

[2] = target: T2, Melanocyte-stimulating hormone receptor (Homo sapiens, UniProt Q01726); experiment: Binding affinity to MC1R
Target sequence in this assay (Q01726 whole entry): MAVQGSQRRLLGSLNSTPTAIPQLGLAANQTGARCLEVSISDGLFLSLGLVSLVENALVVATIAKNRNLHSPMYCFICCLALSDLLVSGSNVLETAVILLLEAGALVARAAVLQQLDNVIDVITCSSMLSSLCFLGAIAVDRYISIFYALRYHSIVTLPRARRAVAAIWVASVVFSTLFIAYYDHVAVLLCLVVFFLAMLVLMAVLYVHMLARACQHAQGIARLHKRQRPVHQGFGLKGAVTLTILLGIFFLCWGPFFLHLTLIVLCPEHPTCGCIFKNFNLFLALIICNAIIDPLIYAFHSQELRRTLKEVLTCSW

[3] = target: Melanocortin receptor 3 (Homo sapiens, UniProt P41968); experiment: Binding affinity to MC3R
Chain of Melanocortin receptor 3 (P41968 whole entry): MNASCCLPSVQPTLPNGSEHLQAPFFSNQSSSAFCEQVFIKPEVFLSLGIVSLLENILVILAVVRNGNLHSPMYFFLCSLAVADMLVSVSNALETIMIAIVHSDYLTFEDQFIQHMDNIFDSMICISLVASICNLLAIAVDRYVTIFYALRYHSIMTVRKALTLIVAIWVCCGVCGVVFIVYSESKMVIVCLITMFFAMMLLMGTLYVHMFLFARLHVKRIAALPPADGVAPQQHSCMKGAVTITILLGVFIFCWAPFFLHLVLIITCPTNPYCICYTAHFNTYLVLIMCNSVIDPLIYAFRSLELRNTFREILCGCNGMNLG

[4] = target: Melanocortin receptor 5 (Homo sapiens, UniProt P33032); experiment: Binding affinity to MC5R
Chain of Melanocortin receptor 5 (P33032 whole entry): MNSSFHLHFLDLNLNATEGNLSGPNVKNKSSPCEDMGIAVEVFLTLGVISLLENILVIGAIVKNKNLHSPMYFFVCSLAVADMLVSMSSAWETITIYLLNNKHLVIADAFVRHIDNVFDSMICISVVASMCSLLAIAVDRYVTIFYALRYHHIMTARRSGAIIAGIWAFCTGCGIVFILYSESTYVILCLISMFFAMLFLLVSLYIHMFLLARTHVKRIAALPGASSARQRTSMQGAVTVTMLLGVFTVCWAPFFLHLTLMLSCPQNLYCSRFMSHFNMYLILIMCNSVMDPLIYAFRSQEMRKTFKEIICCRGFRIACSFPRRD

[5] = Clearance in rat at 2.5 mg/kg, iv; assay type: ADME, organism-based; design: dose 2.5 mg/kg, route intravenous; conditions: in vivo
Summary of the method: (§1)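 Rat pharmacokinetics: single 2.5 mg/kg iv injection and separately 10 mg/kg oral gavage. Plasma CL, Vd, t1/2, AUC, Cmax, Tmax and oral bioavailability were derived. Whole-brain concentration was measured at 1 and 4 h after oral dosing and expressed as a brain/plasma ratio. Values are the average of three animals.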

[6] = Volume of distribution in rat in rat at 2.5 mg/kg, iv; assay type: ADME, organism-based; design: dose 2.5 mg/kg, route intravenous; conditions: in vivo; summary of the method: as §1
[7] = Half life in rat at 2.5 mg/kg, iv; assay type: ADME, organism-based; design: dose 2.5 mg/kg, route intravenous; conditions: in vivo; summary of the method: as §1
[8] = AUC in rat at 2.5 mg/kg, iv; assay type: ADME, organism-based; design: dose 2.5 mg/kg, route intravenous; conditions: plasma; summary of the method: as §1
[9] = Cmax in rat at 10 mg/kg, po; assay type: ADME, organism-based; design: dose 10 mg/kg, route oral; conditions: in vivo; summary of the method: as §1
[10] = Tmax in rat at 10 mg/kg, po; assay type: ADME, organism-based; design: dose 10 mg/kg, route oral; conditions: in vivo; summary of the method: as §1
[11] = AUC in rat at 10 mg/kg, po; assay type: ADME, organism-based; design: dose 10 mg/kg, route oral; conditions: plasma; summary of the method: as §1
[12] = Drug level in rat brain at 10 mg/kg, po after 4 hrs; assay type: ADME, organism-based; design: dose 10 mg/kg, route oral; conditions: read-out: Drug uptake; summary of the method: as §1
[13] = Ratio of drug level in brain to plasma in rat at 10 mg/kg, po after 4 hrs; assay type: ADME, organism-based; design: dose 10 mg/kg, route oral; conditions: read-out: BPR; summary of the method: as §1
[14] = Bioavailability in rat at 10 mg/kg, po; assay type: ADME, organism-based; conditions: in vivo; summary of the method: as §1
[15] = target: T1, Melanocortin receptor 4; experiment: Displacement of [125I]NDP-MSH from human MC4 receptor expressed in HEK293 cells; assay type: cell-based
Summary of the method: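 HEK293 cells expressing human MC4R, radioligand competition binding with [125I]-NDP-MSH. Ki values are the average of two or more independent measurements.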

[16] = target: T1, Melanocortin receptor 4; experiment: Intrinsic activity at human MC4 receptor expressed in CHO cells assessed as accumulation of cAMP production relative to alphaMSH; assay type: functional, cell-based
Summary of the method: (§2)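 CHO cells transfected with human MC4R were stimulated by compound and accumulated cAMP was measured by ELISA. Intrinsic activity is expressed relative to α-MSH. Representative experiments were run 2–8 times.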

[17] = target: T1, Melanocortin receptor 4; experiment: Agonist activity at human MC4 receptor expressed in CHO cells assessed as accumulation of cAMP production; assay type: functional, cell-based; summary of the method: as §2
[18] = test system: Rattus norvegicus; experiment: Suppression of food intake in ip dosed DIO rat after 24 hrs relative to control; assay type: functional, organism-based
Summary of the method: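 Male DIO rats were food-deprived overnight and on the test day. They were dosed ip at 3, 10 or 30 mg/kg in sterile water, and food was returned 1 h later. Cumulative intake was measured at set intervals over 24 h and compared with vehicle-treated rats.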

[19] = test system: Rattus norvegicus; experiment: Reduction of body weight in po dosed DIO rat; assay type: functional, organism-based
Summary of the method: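 Male DIO rats, separate groups, dosed orally once daily 1 h before lights out for 7 days with vehicle, fenfluramine, or 3, 10 or 30 mg/kg test article. Body weight and spillage-corrected food intake were recorded daily and compared with vehicle-treated controls.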

[20] = test system: Rattus norvegicus; experiment: Suppression of food intake in DIO rat at 30 mg/kg, po relative to control; assay type: functional, organism-based; design: dose 30 mg/kg
Summary of the method: (§3)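 Male DIO rats in separate groups were dosed orally once daily, 1 h before lights out, for 7 days with vehicle, fenfluramine, or 3, 10 or 30 mg/kg compound. Food intake (corrected for spillage) and body weight were recorded daily. After 7 days, body composition was measured by EchoMRI and fasting glucose by glucometer, each relative to baseline. Significance was set at p < 0.05.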

[21] = test system: Rattus norvegicus; experiment: Effect on food intake in DIO rat assessed as inhibition of feeding at 3 mg/kg, po after 6 days; assay type: functional, organism-based; design: dose 3 mg/kg; summary of the method: as §3
[22] = test system: Rattus norvegicus; experiment: Reduction of body weight in DIO rat at 30 mg/kg, po after 2 days; assay type: functional, organism-based; design: dose 30 mg/kg; summary of the method: as §3
[23] = test system: Rattus norvegicus; experiment: Increase in fat loss in po dosed DIO rat after 7 days; assay type: functional, organism-based; summary of the method: as §3
[24] = test system: Rattus norvegicus; experiment: Decrease in fasting glucose level in DIO rat at 30 mg/kg, po after 7 days; assay type: functional, organism-based; design: dose 30 mg/kg; summary of the method: as §3
[25] = target: T2, Melanocyte-stimulating hormone receptor; conditions: 10 uM
Target sequence in this assay (Q01726 whole entry, looked up): as the sequence (Q01726 whole entry) above

Row | Structure (SMILES) | pKi [15] | Intrinsic activity [16] | pEC50 [17] | further results
1 | Cc1ccc(N2CCN(C(=O)[C@H]3CN(C4CCOCC4)C[C@@H]3c3ccc(Cl)cc3)CC2)c([C@@H](NC(=O)CCN(C)C)C(C)C)c1 | 8.33 | 10% |  | pIC50 [1]: 7.19; pKi [2]: 6.92; pKi [3]: 5.89; pKi [4]: 6.28; clearance [5]: 82 mL/min/kg; Vd [6]: 75 L/kg; half-life [7]: 11 h; AUC [8]: 455 ng·h/mL; Cmax [9]: 17 ng/mL; Tmax [10]: 2 h; AUC [11]: 161 ng·h/mL; concentration at 4 h [12]: 18 ng/g; Kp at 4 h [13]: 1; bioavailability [14]: 14%
2 | Cc1ccc(N2CCN(C(=O)[C@@H]3CN(C4CCOCC4)C[C@H]3c3ccc(Cl)cc3)CC2)c([C@@H](NC(=O)CCN(C)C)C(C)C)c1 (stereo in doubt; 13b) [listing 1 of 2 here] |  | 121% |  | 
3 | Cc1ccc(N2CCN(C(=O)[C@@H]3CN(C4CCOCC4)C[C@H]3c3ccc(Cl)cc3)CC2)c([C@@H](NC(=O)CCN)C(C)C)c1 | 8.66 | 107% | 8.22 | 
4 | Cc1ccc(N2CCN(C(=O)[C@@H]3CN(C4CCOCC4)C[C@H]3c3ccc(Cl)cc3)CC2)c([C@@H](NC(=O)[C@H](C)N)C(C)C)c1 | 9.00 | 38% | 8.28 | 
5 | CC(C)[C@H](NC(=O)CCN(C)C)c1cccc(F)c1N1CCN(C(=O)[C@@H]2CN(C(C)C)C[C@H]2c2ccc(C(F)(F)F)c(F)c2)CC1 | 7.29 | 47% | 6.47 | 
6 | Cc1ccc(N2CCN(C(=O)[C@H]3CN(C(C)C)C[C@H]3c3ccc(Cl)cc3)CC2)c([C@@H](NC(=O)CCN(C)C)C(C)C)c1 | 7.05 |  |  | 
7 | CC(C)[C@H](NC(=O)CCN(C)C)c1cccc(F)c1N1CCN(C(=O)[C@@H]2CN(C(C)C)C[C@H]2c2cc(F)c(F)c(F)c2)CC1 | 6.60 |  |  | 
8 | CC(C)[C@H](NC(=O)CCN(C)C)c1cccc(F)c1N1CCN(C(=O)[C@@H]2CN(C(C)C)C[C@H]2c2ccc(F)c(F)c2)CC1 | 6.54 |  |  | 
9 | Cc1ccc(N2CCN(C(=O)[C@@H]3CN(C4CCOCC4)C[C@H]3c3ccc(Cl)cc3)CC2)c([C@H](C(C)C)N(C)C)c1 | 8.28 | 35% |  | 
10 | Cc1cccc([C@@H]2CN(C(C)C)C[C@H]2C(=O)N2CCN(c3c(F)cccc3[C@@H](NC(=O)CCN(C)C)C(C)C)CC2)c1 | 6.33 |  |  | 
11 | CCC(=O)N1C[C@@H](C(=O)N2CCN(c3ccc(C)cc3[C@@H](NC(=O)CCN(C)C)C(C)C)CC2)[C@H](c2ccc(Cl)cc2)C1 | 8.34 | 129% | 7.57 | 
12 | CCNC(C)Cc1cccc(C(F)(F)F)c1 (centres undefined) |  |  |  | Activity [18]: Active; Activity [19]: Active
13 | COc1cccc([C@@H]2CN(C(C)C)C[C@H]2C(=O)N2CCN(c3c(F)cccc3[C@@H](NC(=O)CCN(C)C)C(C)C)CC2)c1 | 5.43 |  |  | 
14 | CC(C)[C@H](NC(=O)CCN(C)C)c1cccc(F)c1N1CCN(C(=O)[C@@H]2CN(C(C)C)C[C@H]2c2cccc(F)c2)CC1 | 6.25 |  |  | 
15 | Cc1ccc(N2CCN(C(=O)[C@@H]3CN(C4CCOCC4)C[C@H]3c3ccc(Cl)cc3)CC2)c([C@@H](NC(=O)CN)C(C)C)c1 | 8.70 | 114% | 8.04 | 
16 | CC(C)[C@H](NC(=O)CCN(C)C)c1cccc(F)c1N1CCN(C(=O)[C@@H]2CN(C(C)C)C[C@H]2c2cccc(Cl)c2)CC1 | 6.43 |  |  | 
17 | CC(=O)N1C[C@@H](C(=O)N2CCN(c3ccc(C)cc3[C@@H](NC(=O)CCN(C)C)C(C)C)CC2)[C@H](c2ccc(Cl)cc2)C1 | 8.12 | 100% | 7.36 | 
18 | CC(C)[C@H](NC(=O)CCN(C)C)c1cccc(F)c1N1CCN(C(=O)[C@@H]2CN(C(C)C)C[C@H]2c2ccc(C(F)(F)F)cc2F)CC1 | 7.21 |  |  | 
19 | CC(C)[C@H](NC(=O)CCN(C)C)c1cccc(F)c1N1CCN(C(=O)[C@@H]2CN(C(C)C)C[C@H]2c2ccoc2)CC1 | 6.07 |  |  | 
20 | Cc1ccc(N2CCN(C(=O)[C@@H]3CN(C4CCOCC4)C[C@H]3c3ccc(Cl)cc3)CC2)c([C@@H](NC(=O)CCN(C)C)C(C)C)c1 (stereo in doubt; 13b-1) |  | 122% |  | Activity [20]: Active; Activity [21]: Active; Activity [22]: Active; Activity [23]: Active; Activity [24]: Active; inhibition [25]: 38%
21 | CNCC(=O)N[C@H](c1cc(C)ccc1N1CCN(C(=O)[C@@H]2CN(C3CCOCC3)C[C@H]2c2ccc(Cl)cc2)CC1)C(C)C | 8.68 | 84% | 7.72 | 
22 | CC(C)[C@H](NC(=O)CCN(C)C)c1cccc(F)c1N1CCN(C(=O)[C@@H]2CN(C(C)C)C[C@H]2c2ccc(F)c(Cl)c2)CC1 | 6.59 | 78% | 6.39 | 
23 | Cc1ccc(N2CCN(C(=O)[C@@H]3CN(C4CCOCC4)C[C@H]3c3ccc(Cl)cc3)CC2)c([C@@H](NC(=O)[C@@H](C)N)C(C)C)c1 | 8.14 | 56% | 7.77 | 
24 | CC(C)[C@H](NC(=O)CCN(C)C)c1cccc(F)c1N1CCN(C(=O)[C@@H]2CN(C(C)C)C[C@H]2c2cc(F)ccc2F)CC1 | 5.69 |  |  | 
25 | CC(C)[C@H](NC(=O)CCN(C)C)c1cccc(F)c1N1CCN(C(=O)[C@@H]2CN(C(C)C)C[C@H]2c2ccc(Cl)cc2)CC1 | 8.28 | 103% | 7.70 | 
26 | Cc1ccc(N2CCN(C(=O)[C@@H]3CN(C4CCOCC4)C[C@H]3c3ccc(Cl)cc3)CC2)c([C@@H](NC(=O)CCN(C)C)C(C)C)c1 (stereo in doubt; 13b) [listing 2 of 2 here] | 8.85 |  | 8.00 | 
27 | CC(C)[C@H](NC(=O)CCN(C)C)c1cccc(F)c1N1CCN(C(=O)[C@@H]2CN(C(C)C)C[C@H]2c2cc(F)cc(F)c2)CC1 | 5.11 |  |  | 
28 | Cc1ccc(N2CCN(C(=O)[C@@H]3CN(C4CCOCC4)C[C@H]3c3ccc(Cl)cc3)CC2)c([C@@H](N)C(C)C)c1 | 7.92 | 36% |  | 
29 | Cc1ccc(N2CCN(C(=O)[C@@H]3CNC[C@H]3c3ccc(Cl)cc3)CC2)c([C@@H](NC(=O)CCN(C)C)C(C)C)c1 | 8.14 | 72% | 7.10 | 
30 | CC(C)[C@H](NC(=O)CCN(C)C)c1cccc(F)c1N1CCN(C(=O)[C@@H]2CN(C(C)C)C[C@H]2c2ccc(Cl)cc2Cl)CC1 | 8.12 | 24% |  | pIC50 [1]: 6.25
